The text below walks through data of ChEMBL document CHEMBL4425169 (ACS Med Chem Lett, 2016).

Data set [1] has as its target T1, ATP-sensitive inward rectifier potassium channel 1 (Homo sapiens, UniProt P48048).
T1 sequence (P48048 whole entry): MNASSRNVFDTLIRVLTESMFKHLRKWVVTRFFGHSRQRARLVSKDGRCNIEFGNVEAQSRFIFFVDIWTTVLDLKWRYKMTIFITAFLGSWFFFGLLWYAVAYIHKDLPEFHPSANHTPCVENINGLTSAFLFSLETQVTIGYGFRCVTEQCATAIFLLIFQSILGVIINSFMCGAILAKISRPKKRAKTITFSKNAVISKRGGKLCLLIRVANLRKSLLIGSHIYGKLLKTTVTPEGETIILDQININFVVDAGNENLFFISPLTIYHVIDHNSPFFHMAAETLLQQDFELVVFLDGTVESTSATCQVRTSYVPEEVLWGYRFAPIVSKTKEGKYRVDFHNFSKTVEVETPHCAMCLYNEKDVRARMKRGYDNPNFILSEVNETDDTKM
The experiment in a line: Inhibition of ROMK (unknown origin) after 30 mins by 86Rb+ efflux assay.

In data set [2] the target is T2, Voltage-gated inwardly rectifying potassium channel KCNH2 (Homo sapiens, UniProt Q12809). The experiment in a line: Displacement of [35S]MK-499 from human ERG. Background: In a radioligand displacement assay an active substance lowers the binding of a labelled ligand.
The species named for data set [3] is Homo sapiens. Description: Selectivity ratio of IC50 for human ERG to IC50 for ROMK (unknown origin).
The subject of data set [4] is Rattus norvegicus. Description: Natriuretic activity in Sprague-Dawley rat at 1 mg/kg via oral gavage administered 30 mins prior to void induction by loading saline measured upto 4 hrs relative to vehicle treated control. It is filed as functional. A digest of the protocol:
(§1)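 Acute rat diuresis model in male-unspecified Sprague-Dawley rats, single oral dose, urine collected over 4 h. Urine volume, sodium excretion and potassium excretion expressed as fold increase over vehicle-treated controls; n = 5 per group; significance tested against vehicle.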

Data set [5] is described as follows: Volume of distribution at steady state in rat at 0.5 mg/kg, iv or 1 mg/kg, po. The class given is ADME, organism-based. As to conditions: in vivo, read-out: Vdss.
Data set [6] concerns the target T2, Voltage-gated inwardly rectifying potassium channel KCNH2. The experiment in a line: Inhibition of human ERG after 6 mins by electrophysiological assay.
In data set [7] the test system is Rattus norvegicus. Description: Kaliuretic activity in Sprague-Dawley rat at 1 mg/kg via oral gavage administered 30 mins prior to void induction by loading saline measured upto 4 hrs relative to vehicle treated control. It is filed as functional. A digest of the protocol:
as §1

The subject of data set [8] is Rattus norvegicus. Description: Diuretic activity in Sprague-Dawley rat at 3 mg/kg via oral gavage administered 30 mins prior to void induction by loading saline measured upto 4 hrs relative to vehicle treated control. It is filed as functional. A digest of the protocol: (§2)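 Acute 4 h study in Sprague-Dawley rats after oral dosing, n = 5 per group. Urine volume and sodium and potassium excretion were expressed as fold increase over vehicle-treated animals. Significance was tested versus vehicle (p < 0.05 or p < 0.01).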

Data set [9] deals with Rattus norvegicus. The experiment in a line: Kaliuretic activity in Sprague-Dawley rat at 3 mg/kg via oral gavage administered 30 mins prior to void induction by loading saline measured upto 4 hrs relative to vehicle treated control. It is filed as functional. A digest of the protocol:
as §1

A short description of data set [10]: Dose normalized AUC in rat at 1 mg/kg, po. The class given is ADME, organism-based. As to conditions: in vivo.
Data set [11] in a line: Oral bioavailability in rat at 1 mg/kg. The settings on record: in vivo. The class given is ADME, organism-based.
The nature of data set [12]: Half life in rat at 0.5 mg/kg, iv or 1 mg/kg, po. The class given is ADME, organism-based. The settings on record: in vivo.
Data set [13] is described as follows: Clearance in rat at 0.5 mg/kg, iv or 1 mg/kg, po. The settings on record: in vivo. The class given is ADME, organism-based.
Data set [14] deals with Rattus norvegicus. Description: Natriuretic activity in Sprague-Dawley rat at 3 mg/kg via oral gavage administered 30 mins prior to void induction by loading saline measured upto 4 hrs relative to vehicle treated control. The class given is functional. In outline:
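Acute 4 h diuresis/natriuresis study in SD rats given a single oral dose, n = 5 per group. Urinary sodium output is expressed as fold increase over vehicle-treated animals, with significance tested against vehicle.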

In data set [15] the test system is Rattus norvegicus. The experiment in a line: Diuretic activity in Sprague-Dawley rat at 1 mg/kg via oral gavage administered 30 mins prior to void induction by loading saline measured upto 4 hrs relative to vehicle treated control. The class given is functional. In outline:
as §1

Data set [16] concerns Rattus norvegicus. The experiment in a line: Antihypertensive activity in spontaneously hypertensive rat assessed as reduction in systolic blood pressure at 25 mg/kg via oral gavage qd administered for 4 days measured on day 4 by telemetry (reference value: 2.5 +/- 2.2 mmHg). The class given is functional.
Data set [17] concerns Rattus norvegicus. Description: Kaliuretic activity in Sprague-Dawley rat administered via oral gavage 30 mins prior to void induction by loading saline measured upto 4 hrs relative to vehicle treated control. The class given is functional. A digest of the protocol:
as §2

A short description of data set [18]: Clearance in rat at 1 mg/kg, iv or 2 mg/kg, po. It is filed as ADME, organism-based. The settings on record: in vivo. In outline: (§3)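 Rats dosed once at 1 mg/kg IV and, separately, 2 mg/kg PO, with n = 3. Derived parameters were plasma clearance, Vdss, dose-normalized oral AUC (μM·h·kg/mg), half-life, and oral bioavailability (F%).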
Data set [19] can be described thus: Dose normalized AUC in rat at 2 mg/kg, po. As to conditions: in vivo. The class given is ADME, organism-based. A digest of the protocol:
as §3

Data set [20] can be described thus: Volume of distribution at steady state in rat at 1 mg/kg, iv or 2 mg/kg, po. As to conditions: in vivo, read-out: Vdss. It is filed as ADME, organism-based. In outline: as §3
The nature of data set [21]: Oral bioavailability in rat at 2 mg/kg. The class given is ADME, organism-based. The settings on record: in vivo. A digest of the protocol: as §3
Data set [22] can be described thus: Half life in rat at 1 mg/kg, iv or 2 mg/kg, po. The class given is ADME, organism-based. As to conditions: in vivo. A digest of the protocol: as §3
Data set [23] relates to Rattus norvegicus. The experiment in a line: Diuretic activity in Sprague-Dawley rat at 10 mg/kg via oral gavage administered 30 mins prior to void induction by loading saline measured upto 4 hrs relative to vehicle treated control. It is filed as functional. A digest of the protocol: as §2
Data set [24] relates to Rattus norvegicus. The experiment in a line: Natriuretic activity in Sprague-Dawley rat at 10 mg/kg via oral gavage administered 30 mins prior to void induction by loading saline measured upto 4 hrs relative to vehicle treated control. It is filed as functional. A digest of the protocol:
as §2

Data set [25] has as its system Rattus norvegicus. The experiment in a line: Kaliuretic activity in Sprague-Dawley rat at 0.3 mg/kg via oral gavage administered 30 mins prior to void induction by loading saline measured upto 4 hrs relative to vehicle treated control. The class given is functional. In outline: as §1
Data set [26] has as its system Rattus norvegicus. Description: Natriuretic activity in Sprague-Dawley rat at 0.3 mg/kg via oral gavage administered 30 mins prior to void induction by loading saline measured upto 4 hrs relative to vehicle treated control. The class given is functional. A digest of the protocol:
as §1

Data set [27] relates to Rattus norvegicus. Description: Diuretic activity in Sprague-Dawley rat at 0.3 mg/kg via oral gavage administered 30 mins prior to void induction by loading saline measured upto 4 hrs relative to vehicle treated control. The class given is functional. In outline: as §1
Data set [28] is filed under the species Homo sapiens. Description: Selectivity ratio of IC50 for human ERG to IC50 for ROMK (unknown origin) expressed in CHO cells by electrophysiological assay. It is filed as cell-based. A digest of the protocol:
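Both channels were tested in electrophysiology (EP) assays. The ratio is the hERG EP IC50 divided by the ROMK EP IC50.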

The target in data set [29] is T1, ATP-sensitive inward rectifier potassium channel 1. Description: Inhibition of ROMK (unknown origin) expressed in CHO cells after 6 mins by electrophysiological assay. It is filed as cell-based.

The IC50 is the midpoint of a concentration-inhibition curve. The low end stands for inhibition by little substance, the high end for a need for much substance. The term bioavailability denotes the share of a dose that reaches the circulation, judged against a reference dose that is usually intravenous. Broadly, the half-life is how long it takes for the measured level to halve. A high value points to slow decline.

T2 sequence (Q12809 whole entry): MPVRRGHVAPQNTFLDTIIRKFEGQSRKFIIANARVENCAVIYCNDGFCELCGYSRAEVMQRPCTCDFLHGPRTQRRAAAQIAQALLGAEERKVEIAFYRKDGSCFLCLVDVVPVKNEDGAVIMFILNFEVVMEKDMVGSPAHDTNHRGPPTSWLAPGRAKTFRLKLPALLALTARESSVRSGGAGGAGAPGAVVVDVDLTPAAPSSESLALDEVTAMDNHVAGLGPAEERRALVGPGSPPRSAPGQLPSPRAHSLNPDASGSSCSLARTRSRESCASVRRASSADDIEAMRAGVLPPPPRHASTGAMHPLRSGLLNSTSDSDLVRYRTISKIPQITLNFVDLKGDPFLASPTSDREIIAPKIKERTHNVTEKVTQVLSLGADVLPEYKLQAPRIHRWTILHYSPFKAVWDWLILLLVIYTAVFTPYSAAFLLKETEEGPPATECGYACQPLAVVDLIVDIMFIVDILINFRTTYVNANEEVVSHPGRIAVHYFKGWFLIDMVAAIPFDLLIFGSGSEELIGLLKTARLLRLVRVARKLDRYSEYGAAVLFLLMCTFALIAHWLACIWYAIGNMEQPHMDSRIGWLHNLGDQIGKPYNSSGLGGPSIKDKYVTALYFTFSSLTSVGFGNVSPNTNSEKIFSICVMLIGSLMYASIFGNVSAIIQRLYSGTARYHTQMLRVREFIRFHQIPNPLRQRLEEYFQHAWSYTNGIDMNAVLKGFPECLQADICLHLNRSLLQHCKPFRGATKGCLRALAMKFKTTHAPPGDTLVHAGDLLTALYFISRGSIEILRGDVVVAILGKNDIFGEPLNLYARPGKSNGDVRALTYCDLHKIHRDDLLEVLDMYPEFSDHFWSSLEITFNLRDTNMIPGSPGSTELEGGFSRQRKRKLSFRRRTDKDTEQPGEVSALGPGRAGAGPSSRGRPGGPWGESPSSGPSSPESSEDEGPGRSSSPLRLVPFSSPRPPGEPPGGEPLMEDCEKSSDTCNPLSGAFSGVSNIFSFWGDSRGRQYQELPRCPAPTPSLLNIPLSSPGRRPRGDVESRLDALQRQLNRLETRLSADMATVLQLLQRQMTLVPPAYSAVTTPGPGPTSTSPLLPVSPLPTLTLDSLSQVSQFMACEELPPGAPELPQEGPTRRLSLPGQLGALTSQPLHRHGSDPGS

In the case of `Cc1c(C(C)CN2CCN(C(=O)Cc3ccc(-n4cnnn4)cc3)CC2)ccc2c1COC2=O` (centres undefined), the IC50 in data set [1] turned out to be 0.16 µM; in data set [2] it was 60 µM. For the same compound, in the data set filed under Homo sapiens [3], the Ratio IC50 was determined as 380.
Consider `Cc1c([C@H](O)CN2CCN(C[C@H](O)c3ccc4c(c3C)COC4=O)CC2)ccc2c1COC2=O`, for which the “fold change (FC)” value in the data set with Rattus norvegicus [4] was 3.7; in the data set with Rattus norvegicus [7], 1.3; with Rattus norvegicus [8], 4.5; in the data set with Rattus norvegicus [9], 1.1; in the data set on Rattus norvegicus [14] it was 4.1; in the data set with Rattus norvegicus [15], 3.5. The Vd in data set [5] amounted to 4.5 L/kg. The figures for the IC50 in data set [6] and in data set [2] were above 30 µM and 100 µM, respectively. The compound also came in with an AUC/dose in data set [10] of 0.3 µM·kg·h/mg. The bioavailability in data set [11] was 44%. This compound had a half-life in [12] of 84 min. For the same compound, the clearance in data set [13] amounted to 54 mL/min/kg.
Take `NS(=O)(=O)c1cc2c(cc1Cl)NCNS2(=O)=O` [HYDROCHLOROTHIAZIDE]: in the data set with Rattus norvegicus [16], the Activity was determined as 15 mmHg. Also, in the data set on Rattus norvegicus [17], the “fold change (FC)” value came out at 2.
Turning to `Cc1c(C(F)CN2CCN(C(=O)Cc3ccc(-n4cnnn4)cc3)CC2)ccc2c1COC2=O` (centres undefined), the clearance in [18] is 58 mL/min/kg. Moreover, the results for the IC50 in data set [1] and in [2] were 0.069 µM and 68 µM, respectively. In addition, in [19], the AUC/dose was 0.23 µM·h. The Ratio IC50 in the data set filed under Homo sapiens [3] came out at 1000. The Vd in [20] is 1.4 L/kg. This compound came in with a bioavailability in data set [21] of 36%. Also, the half-life in data set [22] is 21 min.
Regarding `Cc1c(C(O)CN2CCN(CC(O)c3ccc4c(c3C)COC4=O)CC2)ccc2c1COC2=O` (centres undefined), the values for the IC50 in data set [6] and in data set [2] were 28 µM and 23 µM, respectively. For the same compound, the “fold change (FC)” value in the data set with Rattus norvegicus [23] is given as 6.8; in the data set with Rattus norvegicus [24], 9.5; in the data set on Rattus norvegicus [8] it was 6.7; in the data set with Rattus norvegicus [14] it was 9.4.
Regarding `Cc1c([C@H](O)CN2CCN(C[C@@H](O)c3ccc4c(c3C)COC4=O)CC2)ccc2c1COC2=O`, the “fold change (FC)” value worked out at 1.5 with Rattus norvegicus [4]; 1.1 in the data set on Rattus norvegicus [25]; 1.4 in the data set with Rattus norvegicus [26]; 1 in the data set on Rattus norvegicus [7]; 1.9 in the data set with Rattus norvegicus [8]; 0.9 with Rattus norvegicus [9]. Further, the “fold change (FC)” value with Rattus norvegicus [14] is 2.2; in the data set with Rattus norvegicus [15] it was 1.6; in the data set on Rattus norvegicus [27], 1.3. For the same compound, the Vd in [5] is 5.8 L/kg. Also, the IC50 in data set [6] is 22 µM; in [2], 47 µM. The AUC/dose in [10] worked out at 0.13 µM·kg·h/mg. The compound also displayed a bioavailability in data set [11] of 45%. Besides, in data set [12], the half-life was 51.6 min. The compound further registered a clearance in [13] of 82 mL/min/kg.
As to `Cc1c(CCN2CCN(CCc3ccc4c(c3C)COC4=O)CC2)ccc2c1COC2=O`, the IC50 in data set [2] worked out at 3 µM. In the data set listed under Homo sapiens [3], the Ratio IC50 was 39.
For `Cc1c(C(O)CN2CCN(C(=O)Cc3ccc(-n4cnnn4)cc3)CC2)ccc2c1COC2=O` (centres undefined), the IC50 was 0.51 µM in data set [1] and 100 µM in [2]. In addition, in the data set listed under Homo sapiens [3], the Ratio IC50 worked out at 200.
As to `Cc1c(C(F)CN2CCN(CC(F)c3ccc4c(c3C)COC4=O)CC2)ccc2c1COC2=O` (centres undefined), the figures for the Ratio IC50 in the data set filed under Homo sapiens [28] and in the data set listed under Homo sapiens [3] were above 770 and 420, respectively. Also, the IC50 in data set [29] was 0.117 µM; in data set [6], above 90 µM; in data set [1] it was 0.096 µM; in [2], 40 µM. The “fold change (FC)” value is reported as 3 in the data set with Rattus norvegicus [23], 3 in the data set on Rattus norvegicus [24], 1.6 with Rattus norvegicus [8] and 1.7 with Rattus norvegicus [14].
The compound `Cc1c(CCN2CCN(CC(O)c3ccc4c(c3C)COC4=O)CC2)ccc2c1COC2=O` (centres undefined) gave an IC50 in data set [1] of 0.034 µM.
